# Bioassay records deposited in PubChem by Broad Institute.
# PglD inh: PglD (C. jejuni) enzyme inhibition | purified PglD enzyme, DTNB colorimetric CoA detection | inhibition, % at 12.5 µM | 0.098% of 360,000 active; in the data active means inhibition above about 16%, passing the limit was not always enough
# HIV Env fusion: blocks HIV Env-driven cell-cell fusion; 1.1% of 360,000 active; HeLa-JRFL Env/CEM21 cell fusion, luciferase; inhibition, % at 12.3 µM;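 active means mean replicate inhibition score of at least 50 and every replicate individually at or above 50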;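 further: 0% = plate neutral controls and 100% = maraviroc near 300 nM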
# N-glyco inh: blocks N-linked glycosylation in D54 reporter cells | AID 588692 | 0.23% of 360,000 active | D54 ERlucT glycosylation luciferase reporter, 24 h; percent of 100 nM tunicamycin response | reporter increase, % at 12.5 µM;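 active means mean luciferase reporter signal, scaled so untreated is 0 and the glycosylation-blocking control 100, at or above a set limit in every replicate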;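 further: luciferase carries N-glycosylation sites so blocking glycosylation raises the light; 0% = median of neutral control wells and 100% = median of 100 nM tunicamycin wells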
# SR-BI DiI-HDL act: SR-BI HDL lipid transfer activation; CHO ldlA[mSR-BI] cells, DiI-HDL uptake fluorescence, 3 h; 100 = double the neutral-control signal; activation, % at 12.5 µM; 0.096% of 320,000 active; AID 504775;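 active means mean replicate activation of at least 60% and every replicate at or above 60%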;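 further: 0% = median plate neutral-control signal and 100% = twice that signal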
#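 Assay system: LDL receptor-deficient CHO ldlA cells overexpressing murine SR-BI / Medium: BSA-supplemented, HEPES-buffered Ham's F12, pH 7.4 / Probe or stimulus: DiI-labelled HDL at 10 µg/mL final / Timing: compound with DiI-HDL co-incubation, 3 h at 37 °C / Technique: bottom-read cell fluorescence after medium removal, ex 550/em 595 nm / Measure: HDL uptake via cellular fluorescence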
# Rtt109 HAT inh: C. albicans Rtt109 histone acetyltransferase inhibition; Q5AAJ8; inhibition, % at 34.9 µM; 0.16% of 330,000 active; purified Rtt109/Vps75, ThioGlo CoA-SH fluorescence, 4 h;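 active means inhibition of at least 50% in every replicate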
# SR-BI DiI inh: inhibitors of mouse SR-BI mediated HDL lipid uptake; ldlA[mSR-BI] CHO cells, DiI-HDL uptake fluorescence, 3 h; inhibition, % at 12.5 µM; 0.96% of 320,000 active; AID 488896;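 active means mean replicate inhibition of at least 70% and a set share of replicates each scoring 70 or more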;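 further: 0% = median of neutral control wells and 100% = median of positive control wells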
# * marks the source's active call; other numbers are inactive results; ? = inconclusive; / = no result shown; [ ] = another dose, or the depositor's remark. Sampled rows, rich in hits. Any-hit rate of the full collection: about 1.9%.
SMILES,PglD inh,HIV Env fusion,N-glyco inh,SR-BI DiI-HDL act,Rtt109 HAT inh,SR-BI DiI inh
CO[C@@H]1CN(C)C(=O)c2cc(NC(C)=O)ccc2OC[C@@H](C)N(C(=O)c2ccccn2)C[C@H]1C,5,-46[16.7 µM],/,/,/,/
O=C(NC1CCC1)[C@@H]1[C@@H](CO)[C@@H]2Cn3c(ccc(-c4cncnc4)c3=O)[C@@H]2N1C(=O)NC1CCCC1,-1,/,/,/,/,/
COc1ccccc1-c1ccc2n(c1=O)C[C@@H]1[C@@H](CO)[C@H](C(=O)NC3CCC3)N(C(=O)C3CCC3)[C@H]21,-2,/,/,/,/,/
Cc1cc(C)n(-c2ccc(C(=O)Nc3cccc([N+](=O)[O-])c3)cc2)n1,/,-30,-2,-80,5,80*
COc1cc(CN2CCc3ccc(NC(=O)CCc4ccccc4OC)cc3C2)ccc1O,3,-12,-3,-70,9,70*
C[C@H](CO)N1C[C@H](C)[C@@H](CN(C)C(=O)Nc2cccc(F)c2)OCc2ccccc2-c2c(n(C)c3ccccc23)C1=O,-2,/,/,/,/,/
CN1CCN(C(=O)C[C@@H]2CC[C@H]3[C@@H](COC[C@@H](O)CN3C(=O)Nc3ccc4c(c3)OCO4)O2)CC1,0,-12[16.7 µM],/,/,/,/
CCN(C[C@H]1N[C@@](C)(C(=O)OC)[C@H]2C(=O)N(Cc3ccccc3)C(=O)[C@@H]12)S(=O)(=O)c1ccc(C(C)(C)C)cc1,1,84*,-3,25,-3,-25
C[C@H](CO)N1C[C@H](C)[C@H](CN(C)S(=O)(=O)c2cn(C)cn2)Oc2c(NC(=O)c3nc4ccccc4s3)cccc2C1=O,0,/,/,/,/,/
Cc1ccc(N(Cc2cc(=O)[nH]c3ccccc23)C(=O)CCl)c(C)c1,/,55*,-11,6,-26,-6
COc1ccc(-c2csc(NC(=O)c3cccc(N4C(=O)CCC4=O)c3)n2)cc1OC,5,3,-4,-72,-3,72*
CNC(=O)C[C@H]1CC[C@@H]2[C@H](COc3ccc(NC(=O)c4cccc(F)c4)cc3C(=O)N2C)O1,6,-2[16.7 µM],/,/,/,/
C[C@@H]1CN([C@@H](C)CO)C(=O)c2cc(NC(=O)Cn3cnnn3)ccc2O[C@H]1CN(C)Cc1ccc(C(=O)O)cc1,-5,/,/,/,/,/
Cn1c(-c2ccccc2)c[n+]2c1-c1ccccc1C2,/,57*,3,15,3,-15
Cc1cccc2sc(N(CCCN(C)C)C(=O)CN3C(=O)c4ccccc4C3=O)nc12,/,-6,0,4,-2,-4
Cc1cccc2c(N)c3c(nc12)CCCC3 (tested in a mixture with another compound),3,-1,10,3,6,-3
CC(Nc1nc(-c2ccc(F)cc2)cs1)c1nc2cc(C(F)(F)F)ccc2n1CCCO (centres undefined),3,75*,1,-5,3,5
COc1ccc(NC(=O)Nc2ccc3c(c2)C(=O)N([C@@H](C)CO)C[C@H](C)[C@H](CN(C)Cc2ccncc2)OCCCC[C@H](C)O3)cc1,2,88*[16.7 µM],/,/,/,/
C[C@H]1CN([C@@H](C)CO)C(=O)c2cc(Br)cnc2O[C@@H]1CN(C)C(=O)Nc1ccc(F)cc1,-3,11[16.7 µM],/,/,/,/
CC(C)NC(=O)Nc1ccc2c(c1)CC(=O)N([C@H](C)CO)C[C@@H](C)[C@@H](CN(C)C(=O)Nc1ccc(F)cc1)O2,-1,18[16.7 µM],/,/,/,/
Cc1cc(C)cc(OCC(=O)Nc2ccc(N3CCCC3)cc2)c1,7,/,-1,-75,-3,75*
C/C(=N\NC(N)=S)c1ccc2c(c1)OCCO2,/,37,3,-76,-5,76*
COc1ccc(N/C=C/C(=O)c2cc(OC)c(OC)c(OC)c2)cc1,-9,-206,38*,-72,1,72*
c1coc(-c2nc3c4ccccc4ccn3c2Cc2ccsc2)c1,/,63*,/,/,/,/
COc1ccc(C(=O)COC(=O)c2ccc(OC)c(OC)c2)cc1OC,-2,/,0,-32,1,32
COc1ccccc1C#Cc1ccc2c(c1)O[C@@H](CN(C)Cc1ccncc1)[C@@H](C)CN([C@H](C)CO)S2(=O)=O,-5,?,/,/,/,/
CCS(=O)(=O)N1Cc2ccccc2CC1C(=O)NC(C)C12CC3CC(CC(C3)C1)C2 (centres undefined),3,102*,-6,20,9,-20
